Source: PubChem BioAssay
H69AR growth 86K – proliferation blockers of H69AR lung cancer cells, primary screen, cell-based, human, 86K library; H69AR lung tumor viability, ATP luminescence, 72 h; stronger effect = lower value; viability, % at 10 µM; actives 6% (n = 85,000); AID 598, 2007;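 active = viability at or below 40%; inactive = viability above 40%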;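 note: multidrug resistant small cell line overexpressing MRP-1 efflux transporter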
E coli WT exp – growth inhibitors of wild-type E. coli, primary screen, strain BW25113, expanded library, OD600. OD600 absorbance. growth inhibition, % at 100 µM. actives 0.15% (n = 98,000). AID 710, 2007;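 active = growth inhibition above about 50% at one test dose, limit read from the data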;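 note: growth measured after 20 h incubation at 37 °C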
Ecoli tolC – growth inhibitors of E. coli tolC mutant, primary screen, strain BW25113 ΔtolC::kan, 384-well; OD615; growth inhibition, % at 10 µM (by protocol); actives 2.2% (n = 65,000); AID 573, 2007;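 active = growth inhibition at or above a cutoff equal to the mean over every tested compound plus 3 SD, cut at about 60% in these data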;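 note: growth measured after 20 h incubation at 37 °C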
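Test system: tolC-deleted E. coli BW25113; medium: LB with kanamycin 50 µg/mL; compound: single-point testing at 10 µM; incubation: 20 h compound exposure of bacteria at 37 °C; signal: OD at 615 nm; evaluation: growth inhibition in percent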
Fibroblast inh – antiproliferative effect on LL 47 fibroblasts – human, LL 47 cells, CellTiter-Glo luminescence, primary screen; LL 47 human lung fibroblast viability, ATP luminescence; stronger effect = lower value; viability, % at 10 µM; actives 1.1% (n = 85,000);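 active = viability at or below 50% in the single dose screen; inactive = viability above 50%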;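 note: compound exposure lasted 72 h before the ATP readout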
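Material: human lung fibroblast line LL 47, low passage; Evaluation: viability percentage against median untreated-cell control; Buffer or medium: 15% FBS in IMEM; Incubation: 72 h compound exposure at 37 °C after overnight plating; Dosing: 0.1% DMSO in all compound wells; Measured by: CellTiter-Glo luminescence.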
Jurkat viability – cytotoxicity toward Jurkat T cells, primary screen, cytotoxicity control, cell-based, Jurkat E6.1, 60K MLSMR library | Jurkat E6.1 viability, ATP luminescence, 48 h | inhibition, % at 4 µM | actives 1.2% (n = 56,000) | AID 463, 2006;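 active = inhibition above the mean inhibition of all tested compounds plus 3 SD, cut at about 28% in these data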
HUVEC inhibit – inhibitors of HUVEC proliferation, primary screen, cell-based, 384-well; viability, % at 10 µM (by protocol); actives 1.1% (n = 86,000); CellTiter-Glo luminescence, 72 h; stronger effect = lower value;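 active = viability at or below 30%; inactive = viability above 30%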
Hits are given with their value. Most compounds without a hit are left out; they make up all but 6.4% or so of the library.

`COc1ccc(C(=O)c2sc(NC(C)C)nc2N)cc1OC` gave H69AR growth 86K inactive, E coli WT exp inactive, Ecoli tolC inactive, Fibroblast inh inactive and HUVEC inhibit inactive.
CCc1nc(N2CCN(Cc3ccc4c(c3)OCO4)CC2)c2oc3ccccc3c2n1 was read as E coli WT exp inactive.
`Cc1[nH]nc2c1C(c1ccc(-c3ccccc3C#N)o1)C(C#N)=C(N)O2` (configuration not stated) gave H69AR growth 86K 1.6, E coli WT exp inactive, Ecoli tolC inactive, Fibroblast inh inactive, Jurkat viability inactive and HUVEC inhibit inactive.
Screening Cc1ccnc(SCC(=O)Nc2sc3c(c2C#N)CCCC3)n1 returned H69AR growth 86K inactive, E coli WT exp inactive, Ecoli tolC inactive, Fibroblast inh inactive, Jurkat viability 90.2 and HUVEC inhibit inactive.
`CCOc1cc2[nH]c(=O)n(Cc3ccc(C(=O)NCCOC)cc3)c(=O)c2cc1OCC` gave H69AR growth 86K inactive, E coli WT exp inactive, Ecoli tolC inactive, Fibroblast inh inactive, Jurkat viability inactive and HUVEC inhibit inactive.
Screening Cc1cc(C)cc(NS(=O)(=O)c2ccc3c(c2)c(=O)n(C)c(=O)n3C)c1 returned H69AR growth 86K inactive, E coli WT exp inactive, Fibroblast inh 33.6 and HUVEC inhibit inactive.
Screening CCCCCCCCCCCCCCCC(=O)OC[C@H](COP(=O)([O-])OCC[N+](C)(C)C)OC(=O)CCCCCCCCCCCCCCC returned H69AR growth 86K inactive, Fibroblast inh inactive and HUVEC inhibit inactive.
Screening CC(C)C1C(C#N)=C(N)Oc2n[nH]c(-c3ccc4ccccc4c3)c21 (configuration not stated) returned H69AR growth 86K 15.8, E coli WT exp inactive, Fibroblast inh inactive and HUVEC inhibit inactive.
Screening Cc1ccc(S(=O)(=O)N2CCN(C(=O)CSc3nc4ccccc4c(=O)[nH]3)CC2)c(C)c1 returned H69AR growth 86K inactive, E coli WT exp inactive, Ecoli tolC inactive, Fibroblast inh inactive, Jurkat viability inactive and HUVEC inhibit inactive.
COc1ccc(CCN2CCC(Nc3nc4ccccc4n3Cc3ccc(F)cc3)CC2)cc1 was read as H69AR growth 86K 1.5, Ecoli tolC inactive, Fibroblast inh 2.1 and HUVEC inhibit 1.9.
`CC(Oc1cc(-c2ccccc2)cc2ccccc12)C(=O)N1CCOCC1` (configuration not stated) gave H69AR growth 86K 36, E coli WT exp inactive, Fibroblast inh inactive and HUVEC inhibit inactive.
CC(C)N(O)C(=O)NC(C)(C)C was read as H69AR growth 86K inactive, E coli WT exp inactive, Ecoli tolC inactive, Fibroblast inh inactive, Jurkat viability inactive and HUVEC inhibit inactive.
Screening Cc1csc(-c2cnn(-c3ccccc3)c2NC(=O)c2ccc(C(F)(F)F)cc2)n1 returned H69AR growth 86K inactive, E coli WT exp inactive, Fibroblast inh inactive and HUVEC inhibit inactive.
For CCN(CC)c1ccc2c(Cl)c(Br)c(=O)oc2c1 the results were H69AR growth 86K 11.9, E coli WT exp inactive, Ecoli tolC inactive, Fibroblast inh 33.9, Jurkat viability inactive and HUVEC inhibit inactive.
Screening O=S(=O)(Cc1ccccc1)c1cnc2ccccc2n1 returned H69AR growth 86K 7.1, E coli WT exp inactive, Fibroblast inh inactive and HUVEC inhibit inactive.
`Cc1ccc(C(=O)C(C)OC(=O)c2n[nH]c(=O)c3ccccc23)cc1` (configuration not stated) gave E coli WT exp inactive.
N#Cc1nc(-c2ccc(OCc3ccccc3)cc2)oc1N1CCC(C(N)=O)CC1 was read as H69AR growth 86K 37.0, E coli WT exp inactive, Ecoli tolC inactive, Fibroblast inh inactive, Jurkat viability inactive and HUVEC inhibit 28.6.
For N#Cc1c(NC(=O)CSc2ccccn2)oc(-c2ccccc2)c1-c1ccccc1 the results were H69AR growth 86K inactive, E coli WT exp inactive, Fibroblast inh inactive and HUVEC inhibit inactive.
For CCCCn1c(N2CCC(Cc3ccccc3)CC2)nc2c1c(=O)[nH]c(=O)n2C the results were H69AR growth 86K inactive, E coli WT exp inactive, Ecoli tolC 100, Fibroblast inh inactive, Jurkat viability inactive and HUVEC inhibit inactive.
For C=CCNc1nc2ccccc2nc1NS(=O)(=O)c1cccs1 the results were H69AR growth 86K inactive, E coli WT exp inactive, Ecoli tolC inactive, Fibroblast inh inactive, Jurkat viability inactive and HUVEC inhibit inactive.
`Cc1ccc2[nH]c(C(=O)O)c(NC(=O)CN3CCN(c4cccc(C)c4C)CC3)c2c1` gave H69AR growth 86K inactive, E coli WT exp inactive, Ecoli tolC 96, Fibroblast inh inactive, Jurkat viability inactive and HUVEC inhibit inactive.
CCC(C)N(C(=O)Cn1nnc2ccccc21)C(C(=O)Nc1ccc(F)cc1)c1cccc(OC)c1 (configuration not stated) was read as E coli WT exp inactive.
Cc1ccc(S(=O)(=O)CCC(=O)NCc2ccco2)cc1 was read as E coli WT exp inactive.
For COc1cccc(-n2nnnc2SCC(=O)Nc2ccc3c(c2)OCCO3)c1 the results were E coli WT exp inactive.
`O=C1NC(c2ccc3c(c2)OCO3)Oc2ccccc21` (configuration not stated) gave H69AR growth 86K inactive, E coli WT exp inactive, Ecoli tolC inactive, Fibroblast inh inactive, Jurkat viability inactive and HUVEC inhibit inactive.
CCN(CC)c1ccc(NC(=O)c2cccc(OC)c2)c(C)c1 was read as H69AR growth 86K 19, E coli WT exp inactive, Ecoli tolC inactive, Fibroblast inh inactive, Jurkat viability inactive and HUVEC inhibit inactive.
COc1ccc(-c2nc(C#N)c(N3CCC(C(N)=O)CC3)o2)cc1 was read as H69AR growth 86K inactive, E coli WT exp inactive, Fibroblast inh inactive and HUVEC inhibit inactive.
Screening CCOC(=O)C1=C(Cc2ccc(Cl)cc2)C(=O)c2ccccc2C1=O returned H69AR growth 86K 1.9, E coli WT exp inactive, Fibroblast inh inactive and HUVEC inhibit 20.6.
Screening Cc1ccccc1-n1ncc2c(SCC(=O)NCc3cccs3)ncnc21 returned H69AR growth 86K 28, E coli WT exp inactive, Ecoli tolC inactive, Fibroblast inh inactive, Jurkat viability 40 and HUVEC inhibit inactive.
Screening O=C(Cc1cccs1)Nc1nc2c(s1)CCCC2 returned H69AR growth 86K inactive, E coli WT exp inactive, Ecoli tolC inactive, Fibroblast inh inactive, Jurkat viability 38 and HUVEC inhibit inactive.
`CCCn1c(N2CCN(CC(=O)c3c(C)n(C)c4ccc(OC)cc34)CC2)nc2c1c(=O)[nH]c(=O)n2C` gave H69AR growth 86K 33, E coli WT exp inactive, Fibroblast inh 41 and HUVEC inhibit inactive.
Cc1ccc(-n2nnnc2SCc2ccccn2)cc1C was read as H69AR growth 86K inactive, E coli WT exp inactive, Fibroblast inh inactive and HUVEC inhibit inactive.
